Residue numbers refer to the chain shown, from its start. Like-named read-outs stand apart in the source and are kept apart here.
Assays:
Assay type in all cases: cell-based
CLC-0 E166V mutant = biological target: T1, CLC-0 E166V mutant (Torpedo marmorata, UniProt P21564, C212S/E166V); settings: read-out: Apparent affinity (K1/2)
T1 sequence (P21564 1-805 E166V/C212S): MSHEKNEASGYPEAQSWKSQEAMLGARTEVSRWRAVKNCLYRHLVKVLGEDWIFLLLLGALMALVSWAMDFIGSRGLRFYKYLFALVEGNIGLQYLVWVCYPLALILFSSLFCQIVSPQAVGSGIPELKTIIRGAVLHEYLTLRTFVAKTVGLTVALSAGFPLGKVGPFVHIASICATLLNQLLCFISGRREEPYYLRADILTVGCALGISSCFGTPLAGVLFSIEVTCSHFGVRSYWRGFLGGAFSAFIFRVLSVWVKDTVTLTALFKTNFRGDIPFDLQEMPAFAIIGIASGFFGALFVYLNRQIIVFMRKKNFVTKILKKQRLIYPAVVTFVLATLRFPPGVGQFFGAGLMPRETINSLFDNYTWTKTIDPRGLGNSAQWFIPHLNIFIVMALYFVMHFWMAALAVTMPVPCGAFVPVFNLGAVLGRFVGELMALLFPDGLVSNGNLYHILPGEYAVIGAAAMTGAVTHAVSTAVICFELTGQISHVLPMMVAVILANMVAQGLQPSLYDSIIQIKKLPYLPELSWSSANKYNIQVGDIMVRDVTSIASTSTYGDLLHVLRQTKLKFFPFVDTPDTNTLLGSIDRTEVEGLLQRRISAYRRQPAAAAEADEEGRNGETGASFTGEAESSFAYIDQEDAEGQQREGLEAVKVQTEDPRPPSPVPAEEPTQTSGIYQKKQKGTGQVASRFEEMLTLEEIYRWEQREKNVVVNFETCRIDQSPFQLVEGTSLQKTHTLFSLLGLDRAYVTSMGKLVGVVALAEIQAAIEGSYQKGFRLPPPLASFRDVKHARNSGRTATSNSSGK
How it was run: (§1)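 CLC-0 mutants in the C212S background were transfected into HEK293 cells with lipofectamine and recorded 1–3 d later as excised inside-out patches. Both sides held 130 mM NaCl, 5 mM MgCl2, 10 mM HEPES and 1 mM EGTA, pH 7.4. CPA was perfused continuously onto the cytoplasmic face. Steady-state current over the last 10 ms was normalized to bracketing blocker-free controls and fitted to a Langmuir function for K1/2. Values are mean ± SEM of ~4–6 patches.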

CLC-0 E166Y mutant = biological target: T2, CLC-0 E166Y mutant (Torpedo marmorata, UniProt P21564, C212S/E166Y); settings: read-out: Apparent affinity (K1/2)
T2 sequence (P21564 1-805 E166Y/C212S): T1 sequence (P21564 1-805 E166V/C212S) with V166Y
How it was run: as §1

[1] = biological target: T3, wild-type CLC-0 (E166, C212S background) (Torpedo marmorata, UniProt P21564, C212S); settings: for IC50: read-out: Apparent affinity (K1/2)
T3 sequence (P21564 1-805 C212S): T1 sequence (P21564 1-805 E166V/C212S) with V166E
How it was run: as §1

Work on `O=C(O)COc1ccc(Cl)cc1` [CPA, p-chlorophenoxy acetate] yielded an IC50 (CLC-0 E166V mutant; −40 mV) of 676 ± 78 µM, an IC50 (CLC-0 E166V mutant; −60 mV) of 373 ± 37 µM and an IC50 (CLC-0 E166V mutant; −80 mV) of 198 ± 15 µM. For the same compound, the IC50 (CLC-0 E166V mutant; −100 mV) was 113 ± 10 µM, the IC50 (CLC-0 E166V mutant; −120 mV) was 65 ± 7 µM and the IC50 (CLC-0 E166V mutant; −140 mV) was 40 ± 4 µM. The IC50 (CLC-0 E166V mutant; −160 mV) was 26 ± 3 µM, the IC50 (CLC-0 E166Y mutant; −40 mV) was 6180 ± 670 µM and the IC50 (CLC-0 E166Y mutant; −60 mV) was 2790 ± 150 µM. For the same compound, the IC50 (CLC-0 E166Y mutant; −80 mV) was 1370 ± 50 µM, the IC50 (CLC-0 E166Y mutant; −100 mV) was 700 ± 10 µM and the IC50 (CLC-0 E166Y mutant; −120 mV) was 380 ± 10 µM. The IC50 (CLC-0 E166Y mutant; −140 mV) was 220 ± 10 µM, the IC50 (CLC-0 E166Y mutant; −160 mV) was 130 ± 10 µM and the IC50 ([1]; −40 mV) was 9370 ± 330 µM. For the same compound, the IC50 ([1]; −60 mV) was 5220 ± 230 µM, the IC50 ([1]; −80 mV) was 2870 ± 200 µM and the IC50 ([1]; −100 mV) was 1960 ± 210 µM. The IC50 ([1]; −120 mV) was 1570 ± 190 µM, the IC50 ([1]; −140 mV) was 1170 ± 190 µM and the IC50 ([1]; −160 mV) was 1340 ± 250 µM.
For `CCCCCCCC(=O)O` [octanoate], the IC50 (CLC-0 E166V mutant; −40 mV) was 231 ± 14 µM, the IC50 (CLC-0 E166V mutant; −60 mV) was 126 ± 6.5 µM and the IC50 (CLC-0 E166V mutant; −80 mV) was 67.2 ± 3.7 µM. The IC50 (CLC-0 E166V mutant; −100 mV) was 35.3 ± 2.8 µM, the IC50 (CLC-0 E166V mutant; −120 mV) was 18.4 ± 1.5 µM and the IC50 (CLC-0 E166V mutant; −140 mV) was 10.2 ± 0.8 µM. It also gave an IC50 (CLC-0 E166V mutant; −160 mV) of 6 ± 0.4 µM, an IC50 (CLC-0 E166Y mutant; −80 mV) of 16700 ± 650 µM and an IC50 (CLC-0 E166Y mutant; −100 mV) of 11200 ± 540 µM. For the same compound, the IC50 (CLC-0 E166Y mutant; −120 mV) was 7430 ± 410 µM, the IC50 (CLC-0 E166Y mutant; −140 mV) was 4990 ± 310 µM and the IC50 (CLC-0 E166Y mutant; −160 mV) was 3360 ± 180 µM. The IC50 ([1]; −40 mV) was 2610 ± 300 µM, the IC50 ([1]; −60 mV) was 1290 ± 130 µM and the IC50 ([1]; −80 mV) was 670 ± 50 µM. For the same compound, the IC50 ([1]; −100 mV) was 390 ± 10 µM, the IC50 ([1]; −120 mV) was 300 ± 20 µM and the IC50 ([1]; −140 mV) was 260 ± 30 µM. The IC50 ([1]; −160 mV) was 190 ± 40 µM and the “effect on fast gate Po-V curve” value ([1]; various concentrations, initial tail current) was “shifts the fast gate Po-V curve toward more depolarized voltages”.
